# Assay results gathered from unrelated publications.
# Lines come from different studies, so protocols differ.
# ERBB2: Receptor tyrosine-protein kinase erbB-2 (ERBB2, Homo sapiens, UniProt P04626)
SMILES,target,assay,setting,quantity,value
CCc1nn(C)c2nc(-c3ccc(C(=O)O)cc3)nc(NCc3ccc(F)cc3)c12,"cGMP-dependent 3',5'-cyclic phosphodiesterase (PDE2A, Homo sapiens, UniProt O00408)","enzyme activity, inhibitor, radiometric",10 µM,inhibition,35.7%
O=C(O)CNc1cccc(CN(Cc2ccc(-n3cccn3)cc2)S(=O)(=O)c2cccnc2)n1,"Carbonic anhydrase 1 (CA1, Homo sapiens, UniProt P00915)","enzyme activity, inhibitor",10 µM,inhibition,0%
C=CC(=O)N1CCCN(C(=O)c2cc(Sc3cnc(NC(=O)C4CC4)s3)c(C)cc2OC)C[C@H]1C,"Tyrosine-protein kinase ITK/TSK (ITK, Homo sapiens, UniProt Q08881)","enzyme activity, inhibitor",1 µM,inhibition,> 95%
CC(C)OC(=O)CNc1cccc(CN(Cc2ccc(-n3cccn3)cc2)S(=O)(=O)c2cccnc2)n1,"Alpha-2A adrenergic receptor (ADRA2A, Homo sapiens, UniProt P08913)","ligand displacement, radioligand",10 µM,inhibition,4%
C=CC(=O)N1CCC(COCC(=O)N2CCN(c3nc(-c4cnc(N)nc4C(F)F)nc(N4CCOC[C@@H]4C)n3)CC2)CC1,"Mitogen-activated protein kinase kinase kinase 2 (MAP3K2, Homo sapiens, UniProt Q9Y2U5)","binding, competition with immobilised ligand",1 µM,remaining binding,97%
CN(C)C/C=C/C(=O)Nc1cc2c(Nc3ccc(F)c(Cl)c3)ncnc2cc1O[C@H]1CCOC1,ERBB2,"cell-free assay, competition with immobilised ligand",10 µM,inhibition,~100%
CNc1ncc2c(/C=C/C(=O)N3CCC(OC)CC3)nn(Cc3cccc(C(F)(F)F)c3)c2n1,"Tyrosine-protein kinase ABL1 (ABL1, Homo sapiens, UniProt P00519)","enzyme activity, inhibitor, radiometric",1 µM,remaining activity,92%
Cc1cc([C@@H](C)Nc2ccccc2C(=O)O)c2nc(N3CCC(F)(F)CC3)c(C#N)c(=O)n2c1,"Tyrosine-protein kinase ABL1, phosphorylated (ABL1, Homo sapiens, UniProt P00519)","binding, competition with immobilised ligand",1 µM,remaining binding,100%
COc1cc(-c2cncc3c2CN(C)Cc2cc(N4CCNCC4)ccc2-3)cc(OC)c1OC,ERBB2,"enzyme activity, inhibitor",1 µM,remaining activity,106%
O=C(COP(=O)(O)O)[C@@H](O)[C@H](O)[C@H](O)COP(=O)(O)O,"Son of sevenless homolog 1 (SOS1, Homo sapiens, UniProt Q07889)",thermal stability,"5 mM, lysate",ΔTm,-6.2 °C
